From publication PMC12166256 (Clinical Pharmacology and Therapeutics, 2025)

Test: MAD study: safety and tolerability
Assay type: in vivo, human
Conditions: for Abdominal pain TEAE, events / Abdominal pain TEAE, participants / Alanine aminotransferase increased TEAE, events / Alanine aminotransferase increased TEAE, participants / Any event TEAE, events / Any event TEAE, participants / Constipation TEAE, events / Constipation TEAE, participants / Diarrhea TEAE, events / Diarrhea TEAE, participants / Dry skin TEAE, events / Dry skin TEAE, participants / Dysgeusia TEAE, events / Dysgeusia TEAE, participants / Gastrointestinal disorders TEAE, events / Gastrointestinal disorders TEAE, participants / General disorders and administration site conditions TEAE, events / General disorders and administration site conditions TEAE, participants / Headache TEAE, events / Headache TEAE, participants / Injury, poisoning, and procedural complications TEAE, events / Injury, poisoning, and procedural complications TEAE, participants / Investigations TEAE, events / Investigations TEAE, participants / Medical device site reaction TEAE, events / Medical device site reaction TEAE, participants / Musculoskeletal and connective tissue disorders TEAE, events / Musculoskeletal and connective tissue disorders TEAE, participants / Nasal dryness TEAE, events / Nasal dryness TEAE, participants / Neck pain TEAE, events / Neck pain TEAE, participants / Nervous system disorders TEAE, events / Nervous system disorders TEAE, participants / Oropharyngeal pain TEAE, events / Oropharyngeal pain TEAE, participants / Reproductive system and breast disorders TEAE, events / Reproductive system and breast disorders TEAE, participants / Respiratory, thoracic, and mediastinal disorders TEAE, events / Respiratory, thoracic, and mediastinal disorders TEAE, participants / Skin and subcutaneous tissue disorders TEAE, events / Skin and subcutaneous tissue disorders TEAE, participants / Sneezing TEAE, events / Sneezing TEAE, participants / Testicular mass TEAE, events / Testicular mass TEAE, participants / Wound TEAE, events / Wound TEAE, participants: N = 8
Method in brief: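 Healthy males aged 18–55 with BMI 18–30 kg/m² were followed through dosing and a 6–8-day follow-up. Checks: physical examination, clinical laboratory tests, vital signs and 12-lead ECG, with adverse events coded in MedDRA. Events of special interest: ALT ≥2×ULN, QTcF ≥500 ms, Grade ≥2 photosensitivity, symptomatic overdose. Treatment-emergent events were summarised descriptively by organ class, preferred term and dose level for all exposed participants.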

For `CN1C(=O)c2cccc(OC(F)F)c2[C@H]2C[C@@H]1c1nc3ccc(-c4cnc(C5(N)CCC5)nc4)cc3n12` [Balinatunfib], the “Grade ≥ 3 TEAE, treatment-emergent SAEs, TEAEs leading to discontinuation” value (MAD) was “No participants”, the “Abdominal pain TEAE, events” value (MAD 100 mg BID) was 0 and the “Abdominal pain TEAE, participants” value (MAD 100 mg BID) was 0 n (%). For the same molecule, the “Alanine aminotransferase increased TEAE, events” value (MAD 100 mg BID) was 0, the “Alanine aminotransferase increased TEAE, participants” value (MAD 100 mg BID) was 0 n (%) and the “Any event TEAE, events” value (MAD 100 mg BID) was 3. For the same molecule, the “Any event TEAE, participants” value (MAD 100 mg BID) was 2 (25.0) n (%), the “Constipation TEAE, events” value (MAD 100 mg BID) was 0 and the “Constipation TEAE, participants” value (MAD 100 mg BID) was 0 n (%). The “Diarrhea TEAE, events” value (MAD 100 mg BID) was 0, the “Diarrhea TEAE, participants” value (MAD 100 mg BID) was 0 n (%) and the “Dry skin TEAE, events” value (MAD 100 mg BID) was 0. The “Dry skin TEAE, participants” value (MAD 100 mg BID) was 0 n (%), the “Dysgeusia TEAE, events” value (MAD 100 mg BID) was 0 and the “Dysgeusia TEAE, participants” value (MAD 100 mg BID) was 0 n (%). For the same molecule, the “Gastrointestinal disorders TEAE, events” value (MAD 100 mg BID) was 0, the “Gastrointestinal disorders TEAE, participants” value (MAD 100 mg BID) was 0 n (%) and the “General disorders and administration site conditions TEAE, events” value (MAD 100 mg BID) was 0. The “General disorders and administration site conditions TEAE, participants” value (MAD 100 mg BID) was 0 n (%), the “Headache TEAE, events” value (MAD 100 mg BID) was 0 and the “Headache TEAE, participants” value (MAD 100 mg BID) was 0 n (%). The “Injury, poisoning, and procedural complications TEAE, events” value (MAD 100 mg BID) was 0, the “Injury, poisoning, and procedural complications TEAE, participants” value (MAD 100 mg BID) was 0 n (%) and the “Investigations TEAE, events” value (MAD 100 mg BID) was 0. For the same molecule, the “Investigations TEAE, participants” value (MAD 100 mg BID) was 0 n (%), the “Medical device site reaction TEAE, events” value (MAD 100 mg BID) was 0 and the “Medical device site reaction TEAE, participants” value (MAD 100 mg BID) was 0 n (%). The “Musculoskeletal and connective tissue disorders TEAE, events” value (MAD 100 mg BID) was 0, the “Musculoskeletal and connective tissue disorders TEAE, participants” value (MAD 100 mg BID) was 0 n (%) and the “Nasal dryness TEAE, events” value (MAD 100 mg BID) was 0. For the same molecule, the “Nasal dryness TEAE, participants” value (MAD 100 mg BID) was 0 n (%), the “Neck pain TEAE, events” value (MAD 100 mg BID) was 0 and the “Neck pain TEAE, participants” value (MAD 100 mg BID) was 0 n (%). The “Nervous system disorders TEAE, events” value (MAD 100 mg BID) was 0, the “Nervous system disorders TEAE, participants” value (MAD 100 mg BID) was 0 n (%) and the “Oropharyngeal pain TEAE, events” value (MAD 100 mg BID) was 1. For the same molecule, the “Oropharyngeal pain TEAE, participants” value (MAD 100 mg BID) was 1 (12.5) n (%), the “Reproductive system and breast disorders TEAE, events” value (MAD 100 mg BID) was 1 and the “Reproductive system and breast disorders TEAE, participants” value (MAD 100 mg BID) was 1 (12.5) n (%). The “Respiratory, thoracic, and mediastinal disorders TEAE, events” value (MAD 100 mg BID) was 2, the “Respiratory, thoracic, and mediastinal disorders TEAE, participants” value (MAD 100 mg BID) was 2 (25.0) n (%) and the “Skin and subcutaneous tissue disorders TEAE, events” value (MAD 100 mg BID) was 0. For the same molecule, the “Skin and subcutaneous tissue disorders TEAE, participants” value (MAD 100 mg BID) was 0 n (%), the “Sneezing TEAE, events” value (MAD 100 mg BID) was 1 and the “Sneezing TEAE, participants” value (MAD 100 mg BID) was 1 (12.5) n (%). The “Testicular mass TEAE, events” value (MAD 100 mg BID) was 1, the “Testicular mass TEAE, participants” value (MAD 100 mg BID) was 1 (12.5) n (%) and the “Wound TEAE, events” value (MAD 100 mg BID) was 0. For the same molecule, the “Wound TEAE, participants” value (MAD 100 mg BID) was 0 n (%), the “Abdominal pain TEAE, events” value (MAD 100 mg QD) was 1 and the “Abdominal pain TEAE, participants” value (MAD 100 mg QD) was 1 (12.5) n (%). For the same molecule, the “Alanine aminotransferase increased TEAE, events” value (MAD 100 mg QD) was 3, the “Alanine aminotransferase increased TEAE, participants” value (MAD 100 mg QD) was 3 (37.5) n (%) and the “Any event TEAE, events” value (MAD 100 mg QD) was 9. For the same molecule, the “Any event TEAE, participants” value (MAD 100 mg QD) was 4 (50.0) n (%), the “Constipation TEAE, events” value (MAD 100 mg QD) was 0 and the “Constipation TEAE, participants” value (MAD 100 mg QD) was 0 n (%). For the same molecule, the “Diarrhea TEAE, events” value (MAD 100 mg QD) was 2, the “Diarrhea TEAE, participants” value (MAD 100 mg QD) was 2 (25.0) n (%) and the “Dry skin TEAE, events” value (MAD 100 mg QD) was 0. The “Dry skin TEAE, participants” value (MAD 100 mg QD) was 0 n (%), the “Dysgeusia TEAE, events” value (MAD 100 mg QD) was 0 and the “Dysgeusia TEAE, participants” value (MAD 100 mg QD) was 0 n (%). For the same molecule, the “Gastrointestinal disorders TEAE, events” value (MAD 100 mg QD) was 3, the “Gastrointestinal disorders TEAE, participants” value (MAD 100 mg QD) was 2 (25.0) n (%) and the “General disorders and administration site conditions TEAE, events” value (MAD 100 mg QD) was 0. The “General disorders and administration site conditions TEAE, participants” value (MAD 100 mg QD) was 0 n (%), the “Headache TEAE, events” value (MAD 100 mg QD) was 1 and the “Headache TEAE, participants” value (MAD 100 mg QD) was 1 (12.5) n (%). The “Injury, poisoning, and procedural complications TEAE, events” value (MAD 100 mg QD) was 1, the “Injury, poisoning, and procedural complications TEAE, participants” value (MAD 100 mg QD) was 1 (12.5) n (%) and the “Investigations TEAE, events” value (MAD 100 mg QD) was 3. For the same molecule, the “Investigations TEAE, participants” value (MAD 100 mg QD) was 3 (37.5) n (%), the “Medical device site reaction TEAE, events” value (MAD 100 mg QD) was 0 and the “Medical device site reaction TEAE, participants” value (MAD 100 mg QD) was 0 n (%). The “Musculoskeletal and connective tissue disorders TEAE, events” value (MAD 100 mg QD) was 1, the “Musculoskeletal and connective tissue disorders TEAE, participants” value (MAD 100 mg QD) was 1 (12.5) n (%) and the “Nasal dryness TEAE, events” value (MAD 100 mg QD) was 0. For the same molecule, the “Nasal dryness TEAE, participants” value (MAD 100 mg QD) was 0 n (%), the “Neck pain TEAE, events” value (MAD 100 mg QD) was 1 and the “Neck pain TEAE, participants” value (MAD 100 mg QD) was 1 (12.5) n (%). The “Nervous system disorders TEAE, events” value (MAD 100 mg QD) was 1, the “Nervous system disorders TEAE, participants” value (MAD 100 mg QD) was 1 (12.5) n (%) and the “Oropharyngeal pain TEAE, events” value (MAD 100 mg QD) was 0. For the same molecule, the “Oropharyngeal pain TEAE, participants” value (MAD 100 mg QD) was 0 n (%), the “Reproductive system and breast disorders TEAE, events” value (MAD 100 mg QD) was 0 and the “Reproductive system and breast disorders TEAE, participants” value (MAD 100 mg QD) was 0 n (%). The “Respiratory, thoracic, and mediastinal disorders TEAE, events” value (MAD 100 mg QD) was 0, the “Respiratory, thoracic, and mediastinal disorders TEAE, participants” value (MAD 100 mg QD) was 0 n (%) and the “Skin and subcutaneous tissue disorders TEAE, events” value (MAD 100 mg QD) was 0. For the same molecule, the “Skin and subcutaneous tissue disorders TEAE, participants” value (MAD 100 mg QD) was 0 n (%), the “Sneezing TEAE, events” value (MAD 100 mg QD) was 0 and the “Sneezing TEAE, participants” value (MAD 100 mg QD) was 0 n (%). The “Testicular mass TEAE, events” value (MAD 100 mg QD) was 0, the “Testicular mass TEAE, participants” value (MAD 100 mg QD) was 0 n (%) and the “Wound TEAE, events” value (MAD 100 mg QD) was 1. The “Wound TEAE, participants” value (MAD 100 mg QD) was 1 (12.5) n (%), the “Abdominal pain TEAE, events” value (MAD 200 mg BID) was 0 and the “Abdominal pain TEAE, participants” value (MAD 200 mg BID) was 0 n (%).
